According to ChEMBL document CHEMBL5260851, “Iodinated Choline Transport-Targeted Tracers” (J Med Chem, 2020):

How the values were obtained:
[1] = Displacement of [3H]-choline from choline transporter in human PC-3 cells preincubated with [3H]-choline for 15 mins followed by compound addition and measured after 60 mins; format: cell-based
[2] = Cytotoxicity against human BJ cells; format: toxicity, cell-based
[3] = Cytotoxicity against human MRC5 cells; format: toxicity, cell-based
[4] = Stability in human plasma assessed as parent compound remaining at 2 uM after 2 hrs by RF-MS analysis; format: ADME, cell-free; conditions: read-out: Stability
Procedure, shortened: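 Compound at 2 μM final (DMSO ≤0.1%) incubated in human plasma at 37 °C, sampled at 0, 15, 30, 60 and 120 min. Quenched with ACN–methanol (2:1) and measured by RapidFire-MS/MS (ESI+, MRM). The value is the percent of parent remaining.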

[5] = Stability in human liver microsomes assessed as parent compound remaining at 2 uM after 60 mins in presence of NADPH generating system by RF-MS analysis; format: ADME, Microsome; conditions: read-out: Stability
Procedure, shortened: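 Compound at 2 μM with human liver microsomes (0.5 mg·mL⁻¹) and an NADPH-generating system (NADP⁺, isocitrate dehydrogenase, isocitric acid, MgSO4) in 0.1 M phosphate buffer at 37 °C. Samples taken at 0, 15, 30 and 60 min, quenched with ACN–methanol (2:1), freeze-dried, and analysed by RapidFire-MS against an internal standard.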

PC-3 [6] = assay: Biodistribution in human PC-3 cells xenografted mouse measured after 3 hrs by SPECT method; format: ADME, organism-based; conditions: in vivo
Procedure, shortened: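 Mice carried subcutaneous PC-3 xenografts. Static whole-body SPECT scans of 30 min under 2% isoflurane were run at 1, 3 and 24 h p.i., then a 20 min double CT.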

[7] = Displacement of [3H]-choline from choline transporter in human U-87 MG cells preincubated with [3H]-choline for 15 mins followed by compound addition and measured after 60 mins; format: cell-based
Procedure, shortened: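 PC-3 cells were grown in F12 Ham with 10% FBS, 0.25% bicarbonate and pen/strep; U-87 MG cells in DMEM with 10% FBS, 0.1 mM NEAA and 1.0 mM pyruvate; both at 37 °C, 5% CO2, used at 70–90% confluence. [3H]choline was added in Tris uptake buffer (pH 7.4), then compound in triplicate over 10 concentrations; readout was radioactivity per g of protein (BCA), with IC50 from a sigmoidal fit.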

PC-3 [8] = assay: Biodistribution in human PC-3 cells xenografted mouse measured after 3 hrs by PET method; format: ADME, organism-based; conditions: in vivo
Procedure, shortened: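 Mice carried subcutaneous PC-3 xenografts (5 × 10⁶ cells, right flank), with tumors at 100–300 mm³. [18F]fluorocholine 5–7 MBq was given retro-orbitally.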

Compound	IC50 [1]	IC50 [2]	IC50 [3]	remaining at 2 h, 2 µM [4]	remaining at 1 h, 2 µM [5]	Drug uptake (PC-3 [6])	IC50 [7]	Drug uptake (PC-3 [8])
C[N+]1(C)CCOC(O)(c2ccc(-c3ccc(C4(O)C[N+](C)(C)CCO4)cc3)cc2)C1 (stereo not drawn)	36 µM							
C[N+]1(Cc2ccccc2I)CCCC(O)C1 (stereo not drawn)	197 µM	> 50 µM	> 50 µM					
C[N+](C)(CCO)CCCCOc1ccccc1I	11 µM	> 50 µM	> 50 µM	91%	54%			
C[N+](C)(CCO)CCCCCCOc1ccc(I)c([N+](=O)[O-])c1	0.14 µM	> 50 µM	> 50 µM	89%	92%			
COc1c(I)cc(CC[N+](C)(C)CCO)cc1I	53 µM	> 50 µM	> 50 µM					
Cc1ccc(OCCCC[N+](C)(C)CCO)c(I)n1	18 µM	> 50 µM	> 50 µM					
C[N+](C)(CCO)CCCCCCOc1cccc([123I])c1.[Br-]						Not Active		
COc1ccc(CC[N+](C)(C)CCO)cc1I	24 µM	> 50 µM	> 50 µM					
OC1C[N+]2(Cc3ccccc3I)CCC1CC2 (stereo not drawn)	160 µM	> 50 µM	> 50 µM					
COc1ccc(CCC[N+](C)(C)CCO)cc1I	34 µM	> 50 µM	> 50 µM					
CC[N+](CC)(CCO)Cc1ccc(I)cc1	77 µM	> 50 µM	> 50 µM				77 µM	
OCC[N+]1(Cc2ccc(I)cc2)CCCC1 [listing 1 of 2 here]	16 µM						23 µM	
OCC[N+]1(Cc2cccc(I)c2)CCCC1	28 µM	> 50 µM	> 50 µM	66%	90%		8.8 µM	
OCC[N+]1(Cc2ccc(I)cc2)CCCC1 [listing 2 of 2 here]	11 µM	> 50 µM	> 50 µM	81%	74%		3.3 µM	
OCC[N+]1(CCOc2ccccc2I)CCCC1	4.7 µM	> 50 µM	> 50 µM	81%	78%			
C[N+](C)(CCO)CCCCOc1ccc(-c2ccccc2)cc1I	1.3 µM			90%	89%			
OCCN1CC[N+](CCO)(Cc2ccccc2I)CC1	908 µM	> 50 µM	> 50 µM					
COc1ccc(CC[N+]23CCC(CC2)C(O)C3)cc1I (stereo not drawn)	115 µM	> 50 µM	> 50 µM					
C[N+](C)(CCO)CCOc1ccccc1I	25 µM	> 50 µM	> 50 µM					
OCC[N+]1(CCCCOc2ccccc2I)CCCC1	5.1 µM	> 50 µM	> 50 µM	91%	70%			
C[N+]1(CCc2ccc(I)cc2)CCCC(O)C1 (stereo not drawn)	106 µM	> 50 µM	> 50 µM					
OCC[N+]1(CCOc2cccc(I)c2)CCCC1	15 µM	> 50 µM	> 50 µM					
C[N+](C)(CCO)CCOc1ccc(I)cc1	23 µM	> 50 µM	> 50 µM					
OCC[N+]1(CCCCCCOc2cccc(I)c2)CCCC1	0.91 µM	> 50 µM	> 50 µM	91%	79%			
OCC[N+]1(Cc2ccccc2I)CCOCC1	43 µM	> 50 µM	> 50 µM					
C[N+](C)(CCCCO)CCc1ccc(I)s1	30 µM	> 50 µM	> 50 µM					

Compound	IC50 [1]	IC50 [2]	IC50 [3]	remaining at 2 h, 2 µM [4]	remaining at 1 h, 2 µM [5]	Drug uptake (PC-3 [6])	IC50 [7]	Drug uptake (PC-3 [8])
C[N+](C)(CCO)Cc1ccc(I)cc1	130 µM	> 50 µM	> 50 µM				129 µM	
CC[N+](CC)(CCO)Cc1ccccc1I	8.1 µM	> 50 µM	> 50 µM	85%	100%		4.3 µM	
C[N+](C)(CCO)CCc1ccc(I)cc1	8.6 µM	> 50 µM	> 50 µM					
CS(=O)(=O)[O-].OCC[N+]1(Cc2cccc([123I])c2)CCCC1						Not Active		
CCCCCCCCCCOc1ccc(CCC[N+](C)(C)CCO)cc1I	2.1 µM			85%	82%		1.7 µM	
C[N+](C)(CCCO)CCc1ccc(I)s1	1.1 µM	> 50 µM	> 50 µM					
OCC[N+]1(CCOc2ccc(I)cc2)CCCC1	18 µM	> 50 µM	> 50 µM					
C[N+](C)(CCO)Cc1ccccc1I	216 µM	> 50 µM	> 50 µM					
OC1C[N+]2(CCc3ccc(I)cc3)CCC1CC2 (stereo not drawn)	75 µM	> 50 µM	> 50 µM					
C[N+](C)(CCO)CCc1ccc(I)s1	0.45 µM	> 50 µM	> 50 µM	89%	86%			
OCC[N+]1(CCCCC#CI)CCCC1	18 µM	> 50 µM	> 50 µM					
C[N+](C)(CCO)CCc1cccc(I)c1	1.2 µM	> 50 µM	> 50 µM	80%	100%		0.78 µM	
C[N+](C)(C[18F])CCO.[Cl-]								Not Active
CCCCCCOc1ccc(CCC[N+](C)(C)CCO)cc1I	0.41 µM			60%	93%		2.1 µM	
C[N+](C)(CCO)CCCCC#CI	36 µM	> 50 µM	> 50 µM					
OCC[N+]1(Cc2ccc(I)cc2)CCOCC1	273 µM	> 50 µM	> 50 µM					
OCC[N+]1(CCc2ccc(I)s2)CCCC1	10 µM	> 50 µM	> 50 µM	86%	86%			
OCC[N+]1(CCc2ccc(I)cc2)CCCC1	19 µM	> 50 µM	> 50 µM	98%	96%		29 µM	
OCC[N+]1(Cc2ccccc2I)CCCCC1	217 µM	> 50 µM	> 50 µM					
C[N+](C)(CF)CCO	20 µM							
C[N+](C)(CCO)CCCCCCOc1cccnc1I	1.4 µM	> 50 µM	> 50 µM	86%	86%			
C[N+](C)(CCO)CCCC#CI	3 µM	> 50 µM	> 50 µM	89%	95%			
C[N+](C)(CCO)CCCCCCOc1cccc(I)c1	0.044 µM	> 50 µM	> 50 µM	83%	85%			
C[N+](C)(CCO)CCOc1cccc(I)c1	22 µM	> 50 µM	> 50 µM					
C[N+](C)(CCO)Cc1cccc(I)c1	133 µM	> 50 µM	> 50 µM				25 µM	
C[N+](C)(C)CCO [CHOLINE]	4.7 µM							
